Test results as given in ChEMBL document CHEMBL1138761, “Exploring the binding mode of semicarbazide-sensitive amine oxidase/VAP-1: identification of novel substrates with insulin-like activity” (J Med Chem, 2004).
Values joined by “and” are separate entries in the source; they are usually repeats but may differ in a detail not shown here. Identical values can stand only once.

How the values were obtained:
[1] = Ratio of Vmax/Km for human, mouse or rat SSAO
In short: (§1)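 Crude membranes from human, rat or mouse adipocytes, made by hypo-osmotic lysis in 20 mM HES buffer with antiproteases (around 50 µg protein/assay). Incubated 30 min at 37 °C over a range of amine concentrations. H2O2 read spectrophotometrically with peroxidase, homovanillic acid and aminoantipyrine at 498 nm. Km and Vmax taken from Eadie-Hofstee plots; Vmax/Km ratio also given. Means ± SEM of 3-4 experiments.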

[2] = Maximum velocity for semicarbazide-sensitive amine oxidase (SSAO) of human, mouse or rat crude membranes; format: cell membranes; conditions: Membrane; in short: as §1

Ratio [1]	Vmax (nmol/min/mg protein) [2]	Structure (SMILES)
0.007 and 0.01		NCc1ccc(S(N)(=O)=O)cc1
	1.1 and 3.2	COc1cccc(CN)c1OC
0.28 and 0.66 and 0.5		NCc1cccc2ccccc12
